# From ChEMBL document CHEMBL2424551, “Synthesis, in vitro evaluation and molecular modelling of naphthalimide analogue as anticancer agents” (2013)
# Key:
# Type in all cases: functional
# NCI-H522 = assay: Growth inhibition of human NCI-H522 cells at 10 uM after 48 hrs by SRB assay; conditions: NCI-H522, 48 h, read-out: GI
# In short: (§1)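 Cells grown in RPMI 1640 with 5% FBS and 2 mM L-glutamine, plated at 5000–40,000 cells/well by doubling time and preincubated 24 h (37 °C, 5% CO2); a time-zero plate is TCA-fixed. Single dose added, then 48 h incubation. Fixed with cold TCA, stained with 0.4% SRB, dye solubilized in 10 mM Tris base, absorbance at 515 nm; percent growth vs time-zero and untreated control.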
# NCI-H460 = assay: Growth inhibition of human NCI-H460 cells at 10 uM after 48 hrs by SRB assay; conditions: NCI-H460, 48 h, read-out: GI; in short: as §1
# HOP-62 = assay: Growth inhibition of human HOP62 cells at 10 uM after 48 hrs by SRB assay; conditions: HOP-62, 48 h, read-out: GI; in short: as §1
# HL-60(TB) = assay: Growth inhibition of human HL-60(TB) cells at 10 uM after 48 hrs by SRB assay; conditions: HL-60, 48 h, read-out: GI
# In short: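 Single-concentration pass across the 60-line panel in RPMI 1640 with 5% FBS. Cells preincubated 24 h, then exposed 48 h at 37 °C, 5% CO2. Read by SRB staining with absorbance at 515 nm. Percent growth is taken relative to time-zero and untreated controls and reported as percent growth inhibition (GI %).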
# BT-549 = assay: Growth inhibition of human BT549 cells at 10 uM after 48 hrs by SRB assay; conditions: BT-549, 48 h, read-out: GI; in short: as §1
# T47D = assay: Growth inhibition of human T47D cells at 10 uM after 48 hrs by SRB assay; conditions: read-out: GI
# In short: (§2)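 NCI 60-cell-line screen with a single 10 µM dose. Cells are grown in RPMI 1640 with 5% FBS and 2 mM L-glutamine, plated at 5000–40,000 cells/well according to doubling time, and preincubated 24 h at 37 °C, 5% CO2; time-zero plates are TCA-fixed at that point. Drug exposure is 48 h. Adherent cells are fixed with cold TCA, stained with 0.4% SRB in 1% acetic acid and read at 515 nm. Percent growth is calculated relative to time-zero and untreated controls and reported as GI%.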
# Hs-578T = assay: Growth inhibition of human Hs578T cells at 10 uM after 48 hrs by SRB assay; conditions: read-out: GI; in short: as §1
# MCF7 = assay: Growth inhibition of human MCF7 cells at 10 uM after 48 hrs by SRB assay; conditions: MCF7, 48 h, read-out: GI; in short: as §1
# TK-10 = assay: Growth inhibition of human TK10 cells at 10 uM after 48 hrs by SRB assay; conditions: TK-10, 48 h, read-out: GI; in short: as §2
# SN12C = assay: Growth inhibition of human SN12C cells at 10 uM after 48 hrs by SRB assay; conditions: read-out: GI; in short: as §2
# 786-0 = assay: Growth inhibition of human 786-0 cells at 10 uM after 48 hrs by SRB assay; conditions: 786-0, 48 h, read-out: GI; in short: as §1
# OVCAR-5 = assay: Growth inhibition of human OVCAR5 cells at 10 uM after 48 hrs by SRB assay; conditions: OVCAR-5, 48 h, read-out: GI; in short: as §1
# OVCAR-8 = assay: Growth inhibition of human OVCAR8 cells at 10 uM after 48 hrs by SRB assay; conditions: OVCAR-8, 48 h, read-out: GI; in short: as §1
# SK-MEL-5 = assay: Growth inhibition of human SK-MEL-5 cells at 10 uM after 48 hrs by SRB assay; conditions: SK-MEL-5, 48 h, read-out: GI; in short: as §1
# MDA-MB-435 = assay: Growth inhibition of human MDA-MB-435 cells at 10 uM after 48 hrs by SRB assay; conditions: MDA-MB-435, 48 h, read-out: GI; in short: as §1
# LOX IMVI = assay: Growth inhibition of human LOXIMVI cells at 10 uM after 48 hrs by SRB assay; conditions: read-out: GI; in short: as §1
# Malme-3M = assay: Growth inhibition of human MALME-3M cells at 10 uM after 48 hrs by SRB assay; conditions: read-out: GI; in short: as §1
# SNB-19 = assay: Growth inhibition of human SNB19 cells at 10 uM after 48 hrs by SRB assay; conditions: SNB-19, 48 h, read-out: GI; in short: as §2
# SW-620 = assay: Growth inhibition of human SW620 cells at 10 uM after 48 hrs by SRB assay; conditions: SW-620, 48 h, read-out: GI; in short: as §2
# HT-29 = assay: Growth inhibition of human HT-29 cells at 10 uM after 48 hrs by SRB assay; conditions: HT-29, 48 h, read-out: GI; in short: as §1
# KM12 = assay: Growth inhibition of human KM12 cells at 10 uM after 48 hrs by SRB assay; conditions: KM12, 48 h, read-out: GI; in short: as §1
# HCT-116 = assay: Growth inhibition of human HCT116 cells at 10 uM after 48 hrs by SRB assay; conditions: HCT-116, 48 h, read-out: GI; in short: as §1
# U-251 = assay: Growth inhibition of human U251 cells at 10 uM after 48 hrs by SRB assay; conditions: U-251, 48 h, read-out: GI; in short: as §2
smiles,measurement,setting,value
O=c1c2cccc3c(NC4CCCCC4)ccc(c32)c2nc3ccccc3n12,inhibition of growth at 10 µM,NCI-H522,38.5%
same,inhibition of growth at 10 µM,NCI-H460,65.3%
same,inhibition of growth at 10 µM,HOP-62,< 20%
same,inhibition of growth at 10 µM,HL-60(TB),37.4%
same,inhibition of growth at 10 µM,BT-549,< 20%
same,inhibition of growth at 10 µM,T47D,67.5%
same,inhibition of growth at 10 µM,Hs-578T,< 20%
same,inhibition of growth at 10 µM,MCF7,86.5%
same,inhibition of growth at 10 µM,TK-10,22.6%
same,inhibition of growth at 10 µM,SN12C,< 20%
same,inhibition of growth at 10 µM,786-0,< 20%
same,inhibition of growth at 10 µM,OVCAR-5,< 20%
same,inhibition of growth at 10 µM,OVCAR-8,< 20%
same,inhibition of growth at 10 µM,SK-MEL-5,33.9%
same,inhibition of growth at 10 µM,MDA-MB-435,< 20%
same,inhibition of growth at 10 µM,LOX IMVI,26.6%
same,inhibition of growth at 10 µM,Malme-3M,< 20%
same,inhibition of growth at 10 µM,SNB-19,< 20%
same,inhibition of growth at 10 µM,SW-620,< 20%
same,inhibition of growth at 10 µM,HT-29,23.1%
same,inhibition of growth at 10 µM,KM12,< 20%
same,inhibition of growth at 10 µM,HCT-116,< 20%
O=c1c2cccc3c(Nc4c(F)cccc4F)ccc(c32)c2nc3ccccc3n12,inhibition of growth at 10 µM,NCI-H522,< 20%
same,inhibition of growth at 10 µM,NCI-H460,27.3%
same,inhibition of growth at 10 µM,HOP-62,< 20%
same,inhibition of growth at 10 µM,HL-60(TB),< 20%
same,inhibition of growth at 10 µM,BT-549,< 20%
same,inhibition of growth at 10 µM,T47D,47.3%
same,inhibition of growth at 10 µM,Hs-578T,< 20%
same,inhibition of growth at 10 µM,MCF7,79.6%
same,inhibition of growth at 10 µM,SN12C,< 20%
same,inhibition of growth at 10 µM,786-0,< 20%
same,inhibition of growth at 10 µM,OVCAR-5,< 20%
same,inhibition of growth at 10 µM,OVCAR-8,< 20%
same,inhibition of growth at 10 µM,SK-MEL-5,< 20%
same,inhibition of growth at 10 µM,MDA-MB-435,< 20%
same,inhibition of growth at 10 µM,LOX IMVI,< 20%
same,inhibition of growth at 10 µM,Malme-3M,< 20%
same,inhibition of growth at 10 µM,SNB-19,< 20%
same,inhibition of growth at 10 µM,SW-620,< 20%
same,inhibition of growth at 10 µM,HT-29,< 20%
same,inhibition of growth at 10 µM,KM12,21.1%
same,inhibition of growth at 10 µM,HCT-116,< 20%
O=c1c2cccc3c(Nc4ccc(Br)cn4)ccc(c32)c2nc3ccccc3n12,inhibition of growth at 10 µM,NCI-H522,< 20%
same,inhibition of growth at 10 µM,NCI-H460,< 20%
same,inhibition of growth at 10 µM,HOP-62,< 20%
same,inhibition of growth at 10 µM,HL-60(TB),< 20%
same,inhibition of growth at 10 µM,BT-549,< 20%
same,inhibition of growth at 10 µM,T47D,81.6%
same,inhibition of growth at 10 µM,Hs-578T,< 20%
same,inhibition of growth at 10 µM,MCF7,95.8%
same,inhibition of growth at 10 µM,TK-10,21.9%
same,inhibition of growth at 10 µM,SN12C,< 20%
same,inhibition of growth at 10 µM,786-0,< 20%
same,inhibition of growth at 10 µM,OVCAR-5,< 20%
same,inhibition of growth at 10 µM,OVCAR-8,< 20%
same,inhibition of growth at 10 µM,SK-MEL-5,23.8%
same,inhibition of growth at 10 µM,MDA-MB-435,< 20%
same,inhibition of growth at 10 µM,LOX IMVI,< 20%
same,inhibition of growth at 10 µM,Malme-3M,< 20%
same,inhibition of growth at 10 µM,U-251,< 20%
same,inhibition of growth at 10 µM,SNB-19,< 20%
same,inhibition of growth at 10 µM,SW-620,< 20%
same,inhibition of growth at 10 µM,HT-29,< 20%
same,inhibition of growth at 10 µM,KM12,22.8%
same,inhibition of growth at 10 µM,HCT-116,< 20%
O=c1c2cccc3c(Nc4ccccn4)ccc(c32)c2nc3ccccc3n12,inhibition of growth at 10 µM,NCI-H522,43.4%
same,inhibition of growth at 10 µM,NCI-H460,47.3%
same,inhibition of growth at 10 µM,HOP-62,32.2%
same,inhibition of growth at 10 µM,HL-60(TB),37.7%
same,inhibition of growth at 10 µM,BT-549,< 20%
same,inhibition of growth at 10 µM,T47D,53.4%
same,inhibition of growth at 10 µM,Hs-578T,< 20%
same,inhibition of growth at 10 µM,MCF7,71.3%
same,inhibition of growth at 10 µM,TK-10,34.2%
same,inhibition of growth at 10 µM,SN12C,28.3%
same,inhibition of growth at 10 µM,786-0,< 20%
same,inhibition of growth at 10 µM,OVCAR-5,< 20%
same,inhibition of growth at 10 µM,OVCAR-8,24.6%
same,inhibition of growth at 10 µM,SK-MEL-5,48.2%
same,inhibition of growth at 10 µM,MDA-MB-435,< 20%
same,inhibition of growth at 10 µM,LOX IMVI,30.4%
same,inhibition of growth at 10 µM,Malme-3M,< 20%
same,inhibition of growth at 10 µM,SNB-19,< 20%
same,inhibition of growth at 10 µM,SW-620,22.9%
same,inhibition of growth at 10 µM,HT-29,35.4%
same,inhibition of growth at 10 µM,KM12,25.2%
same,inhibition of growth at 10 µM,HCT-116,35%
